Results on one molecule are retold here after ChEMBL document CHEMBL2176901, “Pyrrolo[3,4-h]quinolinones a new class of photochemotherapeutic agents” (Bioorg Med Chem, 2011).

Activity calls are given as the source filed them. The calls are words filed in the database; no cut-off is given here.

Test [1] relates to Jurkat. The experiment in a line: Induction of apoptosis in 3.75 J/cm'2 UV-A irradiated human Jurkat cells assessed as viable cells at 10 uM after 24 hrs by Annexin-V-FITC and propidium iodide based flow cytometry (reference value: 91%). In kind it is functional. To be noted: light or radiation study, read-out: Activity.
Test [2] concerns Nucleic Acid. The experiment in a line: Induction of photo-induced supercoiled Escherichia coli pBR322 DNA at drug:DNA ratio of 1:3 by agarose gel electrophoresis in presence of glutathione. In kind it is nucleic-acid assay. The procedure, abridged:
(§1)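 Supercoiled pBR322 (100 ng) in 10 mM phosphate buffer pH 7.2 irradiated with UV-A (3.75 J/cm²) at [DNA]/[drug] 1/3, with additives, under nitrogen or in deuterated buffer as stated. Aliquots then incubated at 37 °C with Fpg or Endo III. Run on 1% agarose in TAE, 80 V for 2 h, stained with ethidium bromide; Form I/II fractions from band densitometry.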

The test system of test [3] is Jurkat. The experiment in a line: Cell cycle arrest in UV-A irradiated human Jurkat cells assessed as accumulation at G1 phase at 5 uM after 24 hrs by propidium iodide based flow cytometry (reference value: 64.4 %). In kind it is functional. In a few lines:
(§2)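 Exponentially growing Jurkat cells (5×10^5) irradiated with UV-A (365 nm lamp, 2.5 J/cm²) in presence of compound. After 24 h: fixed in ice-cold 70% ethanol, lysed with RNAse A, stained with PI (10 µg/ml), analysed by flow cytometry. Phases calculated on living cells; subG1 is hypodiploid DNA peak.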
In general terms: A flow cytometer gives signals particle by particle.

Test [4] has as its system Jurkat. As to the kind of experiment: Cell cycle arrest in UV-A irradiated human Jurkat cells assessed as accumulation at S phase at 5 uM after 24 hrs by propidium iodide based flow cytometry (reference value: 25.3 %). The format is functional. The procedure, abridged: as §2
The test system of test [5] is Nucleic Acid. The experiment in a line: Induction of photo-induced supercoiled Escherichia coli pBR322 DNA damage at drug:DNA ratio of 1:3 by agarose gel electrophoresis in presence of DABCO. In kind it is nucleic-acid assay. The procedure, abridged: as §1
Another test relates to MCF7. As to the kind of experiment: Phototoxicity in 2.5 J/cm'2 UV-A irradiated human MCF7 cells assessed as cell viability after 72 hrs by MTT assay in presence of radical scavenger NaN3. The format is functional, cell-based. In a few lines: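 MCF-7 cells given compound plus scavenger in HBSS, 30 min at 37 °C, then UV-A (2.5 J/cm², 365 nm lamp). Medium replaced; viability by MTT after 72 h. Means ± SEM of at least three independent experiments.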
In general terms: Tetrazolium assays rely on reduction of a dye to a coloured formazan, in cell work by metabolically active cells.

In test [6] the test system is Nucleic Acid. As to the kind of experiment: Induction of photo-induced supercoiled Escherichia coli pBR322 DNA damage assessed as single strand break at drug:DNA ratio of 1:3 by agarose gel electrophoresis in presence of D2O buffer. In kind it is nucleic-acid assay. The procedure, abridged:
as §1

Regarding `CCOC(=O)c1c2c(c(C)n1C)-c1c(cc(S(=O)(=O)c3ccccc3)c(=O)n1C)CC2`, in the test on Jurkat [1], the viability at 10 µM is 45.2%. Further, the result in the test with Nucleic Acid [2], with Nucleic Acid [5] and with MCF7 was inactive. For the same molecule, the figures for the Activity with Jurkat [3] and with Jurkat [4] were 48.9% and 46.9%, respectively. For the same molecule, the result in the test with Nucleic Acid [6] was Active.
